This note sets out measurements from ChEMBL document CHEMBL2202980, “Anti-viral activity of (-)- and (+)-usnic acids and their derivatives against influenza virus A(H1N1)2009” (Bioorg Med Chem Lett, 2012).

Data set [1] in a line: Selectivity index, ratio of CTD50 for MDCK cells to ED50 for influenza virus A/California/07/09 (H1N1) pdm09. Format: toxicity, cell-based. The settings on record: dog, read-out: Selectivity Index.
The test system of a further data set is Influenza A virus. Description: Antiviral activity against Influenza virus A/California/07/09 (H1N1) pdm09 infected in MDCK cells after 48 hrs followed by incubated in chicken erythrocytes for 1 hr by hemagglutinination based end-point dilution method. Type of data set: functional, Influenza A virus (A/California/07/2009(H1N1)). To be noted: read-out: ED50 (the source's name). The procedure, abridged:
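MDCK cells were pretreated for 1 h at 37 °C with serial twofold compound dilutions in MEM containing 2 mM arginine, 2 mM glutamine and trypsin. They were then infected and cultured at 36 °C for 48 h. Supernatant was mixed with 1% chicken erythrocytes for 1 h at room temperature. Titer was read as the end-point dilution giving hemagglutination in 50% of wells. ED50 is the concentration halving virus production versus untreated control.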

The nature of data set [2]: Cytotoxicity against MDCK cells after 48 hrs by MTT assay. The settings on record: dog, read-out: CTD50. Type of data set: cell-based, Canis lupus familiaris. The procedure, abridged: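 MDCK monolayers were grown in MEM with 5% fetal calf serum and washed with serum-free MEM. They were exposed to serial twofold dilutions from 5 mg/ml DMSO stocks for 48 h at 37 °C. CTD50 was derived from this.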

The subject of data set [3] is RAW264.7. Description: Antiinflammatory activity in mouse RAW264.7 cells assessed as inhibition of LPS-induced iNOS protein synthesis. Type of data set: functional, cell-based.
The test system of data set [4] is RAW264.7. Kind of data set: Antiinflammatory activity in mouse RAW264.7 cells assessed as inhibition of LPS-induced TNFalpha level. Format: functional, cell-based.
Data set [5] in a line: Selectivity index, ratio of cytotoxicity against human CEM cells to Antiviral activity against HIV1 RF. Type of data set: toxicity, cell-based, CCRF-CEM. The settings on record: read-out: Selectivity Index.

On to `CC(=O)c1c(O)c(C)c(O)c2c1OC1=Cc3c(c(C)nn3-c3ccccc3)C(=O)[C@@]12C`, for which, in data set [1], the selectivity ratio amounted to 12.4. The EC50 in the data set on Influenza A virus (Influenza A virus, pdm09, MDCK) was found to be 62.2 µM. Moreover, the CC50 at 48 h in data set [2] stood at 769 µM.
As for `CC(=O)c1c(O)c(C)c(O)c2c1OC1=Cc3c(c(C)nn3-c3ccccc3)C(=O)[C@]12C`, in data set [1], the selectivity ratio was 9. Besides, the EC50 in the data set with Influenza A virus (Influenza A virus, pdm09, MDCK) worked out at 57.8 µM. Also, the CC50 at 48 h in data set [2] was 522 µM.
As to `CC(=O)c1c(O)c(C)c(O)c2c1OC1=Cc3c(c(C)nn3-c3ccccc3)[C@@H](O)[C@@]12C`, the selectivity ratio in data set [1] turned out to be 13.2. Besides, the EC50 in the data set with Influenza A virus (Influenza A virus, pdm09, MDCK) was 6 µM. The CC50 at 48 h in data set [2] was 78.9 µM.
In the case of `CC(=O)c1c(O)c(C)c(O)c2c1OC1=Cc3c(c(C)nn3-c3ccccc3)[C@@H](O)[C@]12C`, in data set [1], the selectivity ratio stood at 6.8. In addition, the EC50 in the data set with Influenza A virus (Influenza A virus, pdm09, MDCK) turned out to be 10.5 µM. Further, the CC50 at 48 h in data set [2] is 71.8 µM.
Turning to `CC(=O)c1c(O)c(C)c(O)c2c1OC1=CC(=O)/C(=C(/C)NCC(F)(F)C(F)F)C(=O)[C@@]12C`, the selectivity ratio in data set [1] turned out to be 19.4. For the same compound, in the data set on Influenza A virus (Influenza A virus, pdm09, MDCK), the EC50 was found to be 1.6 µM. For the same compound, the CC50 at 48 h in data set [2] was 31.1 µM.
With `CC(=O)c1c(O)c(C)c(O)c2c1OC1=CC(=O)/C(=C(/C)NCC(F)(F)C(F)F)C(=O)[C@]12C`, the selectivity ratio in data set [1] was determined as 10.2. The EC50 with Influenza A virus (Influenza A virus, pdm09, MDCK) was 38.9 µM. Also, the CC50 at 48 h in data set [2] was 397 µM.
The matching figures for `CC[N+](C)(CC)CCN/C(C)=C1\C(=O)C=C2Oc3c(C(C)=O)c(O)c(C)c(O)c3[C@@]2(C)C1=O`: 21.9, 5.5 µM and 121 µM.
With `CC[N+](C)(CC)CCN/C(C)=C1\C(=O)C=C2Oc3c(C(C)=O)c(O)c(C)c(O)c3[C@]2(C)C1=O`, in data set [1], the selectivity ratio was found to be 2.7. For the same compound, the EC50 in the data set on Influenza A virus (Influenza A virus, pdm09, MDCK) is 12.5 µM. For the same compound, the CC50 at 48 h in data set [2] is 34.2 µM.
`CC(=O)c1c(O)c(C)c(O)c2c1OC1=CC(=O)/C(=C(/C)NCC(=O)O)C(=O)[C@@]12C`: the selectivity ratio in data set [1] was 6. In addition, in the data set with Influenza A virus, the EC50 was 11.2 µM. In addition, the CC50 at 48 h in data set [2] was 67.3 µM.
On to `CC(=O)c1c(O)c(C)c(O)c2c1OC1=CC(=O)/C(=C(/C)NCC(=O)O)C(=O)[C@]12C`, for which, in data set [1], the selectivity ratio is 18.4. Further, the EC50 with Influenza A virus came out at 10.7 µM. Also, in data set [2], the CC50 at 48 h was determined as 197 µM.
Regarding `CC(=O)c1c(O)c(C)c(O)c2c1OC1=CC(=O)/C(=C(/C)NCCC(=O)O)C(=O)[C@@]12C`, the selectivity ratio in data set [1] was found to be 23.5. In the data set with Influenza A virus (Influenza A virus, pdm09, MDCK), the EC50 worked out at 6.9 µM. Further, the CC50 at 48 h in data set [2] was determined as 162 µM.
On to `CC(=O)c1c(O)c(C)c(O)c2c1OC1=CC(=O)/C(=C(/C)NCCC(=O)O)C(=O)[C@]12C`, for which the selectivity ratio in data set [1] is 1. Moreover, the EC50 in the data set with Influenza A virus (Influenza A virus, pdm09, MDCK) amounted to 400 µM. In data set [2], the CC50 at 48 h is 400 µM.
`CC(=O)c1c(O)c(C)c(O)c2c1OC1=CC(=O)/C(=C(/C)Nc3ccc(F)cc3)C(=O)[C@@]12C`: the selectivity ratio in data set [1] came to 8.8. The EC50 in the data set on Influenza A virus (Influenza A virus, pdm09, MDCK) was 23.6 µM. Moreover, the CC50 at 48 h in data set [2] was 208 µM.
The matching figures for `CC(=O)c1c(O)c(C)c(O)c2c1OC1=CC(=O)/C(=C(/C)Nc3ccc(F)cc3)C(=O)[C@]12C`: 3.9, 90.4 µM and 350 µM.
On the same counts, the results for `CC(=O)c1c(O)c(C)c(O)c2c1OC1=CC(=O)/C(=C(/C)Nc3ccc(Cl)cc3)C(=O)[C@@]12C` are 6.9, 25.1 µM and 172 µM.
Regarding `CC(=O)c1c(O)c(C)c(O)c2c1OC1=CC(=O)/C(=C(/C)Nc3ccc(Cl)cc3)C(=O)[C@]12C`, the selectivity ratio in data set [1] was found to be 11.7. For the same compound, in the data set with Influenza A virus (Influenza A virus, pdm09, MDCK), the EC50 was found to be 13.1 µM. Further, the CC50 at 48 h in data set [2] is 153 µM.
The matching figures for `CC(=O)c1c(O)c(C)c(O)c2c1OC1=CC(=O)/C(=C(/C)Nc3ccc(Br)cc3)C(=O)[C@@]12C`: 9.6, 20.2 µM and 193 µM.
On the same counts, the results for `CC(=O)c1c(O)c(C)c(O)c2c1OC1=CC(=O)/C(=C(/C)Nc3ccc(Br)cc3)C(=O)[C@]12C` are 5.1, 30.4 µM and 154 µM.
On the same counts, the results for `CC(=O)c1c(O)c(C)c(O)c2c1OC1=CC(=O)/C(=C(/C)Nc3cccc(F)c3)C(=O)[C@@]12C` are 4.8, 12.7 µM and 61.3 µM.
Regarding `CC(=O)c1c(O)c(C)c(O)c2c1OC1=CC(=O)/C(=C(/C)Nc3cccc(F)c3)C(=O)[C@]12C`, the selectivity ratio in data set [1] was found to be 8.8. Besides, the EC50 in the data set with Influenza A virus (Influenza A virus, pdm09, MDCK) worked out at 4 µM. For the same compound, the CC50 at 48 h in data set [2] came to 35.3 µM.
The matching figures for `CC(=O)c1c(O)c(C)c(O)c2c1OC1=CC(=O)/C(=C(/C)Nc3cccc(Br)c3)C(=O)[C@@]12C`: 3.2, 10.4 µM and 33.6 µM.
The matching figures for `CC(=O)c1c(O)c(C)c(O)c2c1OC1=CC(=O)/C(=C(/C)Nc3cccc(Br)c3)C(=O)[C@]12C`: 10, 9.8 µM and 97.8 µM.
Take `CC(=O)C1=C(O)C=C2O[C@]34O[C@@]3(C(C)=O)C(=O)C(C)=C(O)[C@]4(O)[C@@]2(C)C1=O`: the selectivity ratio in data set [1] amounted to 37.3. Moreover, in the data set on Influenza A virus (Influenza A virus, pdm09, MDCK), the EC50 was 5.1 µM. Moreover, the CC50 at 48 h in data set [2] was 190 µM.
On to `CC(=O)C1=C(O)C=C2O[C@]34O[C@@]3(C(C)=O)C(=O)C(C)=C(O)[C@]4(O)[C@]2(C)C1=O`, for which, in data set [1], the selectivity ratio is 8. Also, the EC50 in the data set on Influenza A virus (Influenza A virus, pdm09, MDCK) was 27.7 µM. In data set [2], the CC50 at 48 h came out at 221 µM.
`CC(=O)C1=C(O)C=C2Oc3c(C(C)=O)c(O)c(C)c(O)c3[C@@]2(C)C1=O` [(+)-USNIC ACID]: the IC50 (in general, the concentration that gives 50% inhibition) amounted to 4.7 µM in the data set with RAW264.7 [3] and 12.8 µM in the data set on RAW264.7 [4]. Further, the selectivity ratio in data set [5] worked out at 3; in data set [1] it was 5.9. In addition, in the data set on Influenza A virus, the EC50 worked out at 51.7 µM. The CC50 at 48 h in data set [2] amounted to 305 µM.
Consider `CC(=O)C1=C(O)C=C2Oc3c(C(C)=O)c(O)c(C)c(O)c3[C@]2(C)C1=O` [(-)-USNIC ACID], for which the selectivity ratio in data set [1] stood at 14.4. In addition, the EC50 in the data set on Influenza A virus (Influenza A virus, pdm09, MDCK) is 14.5 µM. In addition, the CC50 at 48 h in data set [2] is 209 µM.
For the compound `NC(=O)c1ncn([C@@H]2O[C@H](CO)[C@@H](O)[C@H]2O)n1` [RIBAVIRIN], the selectivity ratio in data set [1] was over 81. For the same compound, in the data set on Influenza A virus (Influenza A virus, pdm09, MDCK), the EC50 came to 24.6 µM. For the same compound, in data set [2], the CC50 at 48 h was over 2000 µM.
On the same counts, the results for `CC(N)C12CC3CC(CC(C3)C1)C2` (configuration not stated) [RIMANTADINE] are 5, 56.9 µM and 284 µM.
